Measurements taken from ChEMBL document CHEMBL2311431, “Synthesis and biological evaluation of some 5-arylidene-2-(1,3-thiazol-2-ylimino)-1,3-thiazolidin-4-ones as dual anti-inflammatory/antimicrobial agents” (Bioorg Med Chem, 2013).
Values after ≈ are worked out from the molar mass of the structure shown.

How the values were obtained:
[1] = system: Mus musculus; assay: Acute toxicity in AKR mouse up to 0.5 mmol/kg, ip; format: organism-based; settings: in vivo
[2] = system: Mus musculus; assay: Antiinflammatory activity in AKR mouse assessed as inhibition of carrageenan-induced paw edema at 0.01 mmol/kg, ip measured after 3.5 hrs of carrageenan-challenge; format: functional
Method in brief: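 AKR mice of both sexes (pregnant females excluded), 6-10 per group, fasted during the experiment. Edema induced by intradermal 0.05 mL of 2% carrageenin into the right hind paw. Compound given at 0.01 mmol/kg ip, suspended in water with Tween-80, at the same time as carrageenin.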

[3] = target: T1, Prostaglandin G/H synthase 1 (Ovis aries) (UniProt P05979); assay: (§1) Inhibition of ovine COX1 assessed as inhibition of PGF2a production by enzyme immunoassay; set-up: concentration or dose not given beside the values; settings: concentration not given here
T1 sequence (whole entry): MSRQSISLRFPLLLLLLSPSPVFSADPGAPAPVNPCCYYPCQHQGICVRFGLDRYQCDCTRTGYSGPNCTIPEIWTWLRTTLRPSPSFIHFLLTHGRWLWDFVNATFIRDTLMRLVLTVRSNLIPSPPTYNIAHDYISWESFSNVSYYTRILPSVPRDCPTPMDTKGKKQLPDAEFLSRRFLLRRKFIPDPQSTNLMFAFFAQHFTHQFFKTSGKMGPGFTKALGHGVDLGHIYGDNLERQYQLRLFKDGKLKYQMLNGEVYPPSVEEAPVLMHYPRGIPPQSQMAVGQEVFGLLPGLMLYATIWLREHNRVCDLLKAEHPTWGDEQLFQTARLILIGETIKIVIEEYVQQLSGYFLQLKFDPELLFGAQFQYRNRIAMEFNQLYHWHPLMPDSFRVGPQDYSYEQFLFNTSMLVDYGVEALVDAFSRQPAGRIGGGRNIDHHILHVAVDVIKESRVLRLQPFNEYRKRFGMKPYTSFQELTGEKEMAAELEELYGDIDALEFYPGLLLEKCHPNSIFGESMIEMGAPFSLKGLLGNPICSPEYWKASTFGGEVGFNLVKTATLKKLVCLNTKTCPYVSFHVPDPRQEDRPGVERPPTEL
Method in brief: (§2)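 Ovine COX-1 from a commercial screening kit, tested with 0.1 µM arachidonic acid, which is below the saturating level. COX-derived PGH2 is reduced by SnCl2 to PGF2a, quantified by enzyme immunoassay with a broad prostaglandin antibody. At least triplicate.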

[4] = target: T2, Prostaglandin G/H synthase 1 (Ovis aries, UniProt P05979); assay: as §1; method in brief: as §2
T2 sequence (P05979 whole entry): T1 sequence (whole entry)

[5] = (§3) Inhibition of soybean lipoxygenase assessed as inhibition of sodium linolate conversion to 13-hydroperoxylinoleic acid after 4 mins by spectrophotometry; set-up: species or system Glycine max; settings: read-out: IC50
[6] = system: Glycine max; assay: as §3
[7] = system: Aspergillus niger; assay: Fungicidal activity against Aspergillus niger ATCC 6275 after 72 hrs by serial subcultivation method; format: functional; settings: ATCC 6275, 72 h
[8] = system: Aspergillus niger; assay: Antifungal activity against Aspergillus niger ATCC 6275 after 72 hrs by serial dilution technique; format: functional; settings: ATCC 6275, 72 h
Method in brief: (§4)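 Serial dilution in malt broth; compounds from 1 mg/ml stocks in 5% DMSO; 72 h at 28 °C. MIC is the lowest concentration with no visible growth under a binocular microscope. Run in duplicate, repeated three times.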

[9] = system: Aspergillus fumigatus; assay: Fungicidal activity against Aspergillus fumigatus after 72 hrs by serial subcultivation method; format: functional
[10] = system: Aspergillus flavus; assay: Fungicidal activity against Aspergillus flavus ATCC 9643 after 72 hrs by serial subcultivation method; format: functional; settings: ATCC 9643, 72 h
[11] = system: Trichoderma viride; assay: Fungicidal activity against Trichoderma viride IAM 5061 after 72 hrs by serial subcultivation method; format: functional; settings: IAM 5061, 72 h
[12] = system: Penicillium ochrochloron; assay: Fungicidal activity against Penicillium ochrochloron ATCC 9112 after 72 hrs by serial subcultivation method; format: functional; settings: ATCC 9112, 72 h
[13] = system: Aspergillus flavus; assay: Antifungal activity against Aspergillus flavus ATCC 9643 after 72 hrs by serial dilution technique; format: functional; settings: ATCC 9643, 72 h; method in brief: as §4
[14] = system: Talaromyces funiculosus; assay: Fungicidal activity against Penicillium funiculosum ATCC 36839 after 72 hrs by serial subcultivation method; format: functional; settings: ATCC 36839, 72 h
[15] = system: Aspergillus fumigatus; assay: Antifungal activity against Aspergillus fumigatus after 72 hrs by serial dilution technique; format: functional; method in brief: as §4
[16] = system: Trichoderma viride; assay: Antifungal activity against Trichoderma viride IAM 5061 after 72 hrs by serial dilution technique; format: functional; settings: IAM 5061, 72 h; method in brief: as §4
[17] = system: Penicillium ochrochloron; assay: Antifungal activity against Penicillium ochrochloron ATCC 9112 after 72 hrs by serial dilution technique; format: functional; settings: ATCC 9112, 72 h; method in brief: as §4
[18] = system: Talaromyces funiculosus; assay: Antifungal activity against Penicillium funiculosum ATCC 36839 after 72 hrs by serial dilution technique; format: functional; settings: ATCC 36839, 72 h; method in brief: as §4
[19] = system: Escherichia coli; assay: Bactericidal activity against Escherichia coli ATCC 35210 after 72 hrs by serial subcultivation method; format: functional; settings: ATCC 35210, 72 h
[20] = system: Pseudomonas aeruginosa; assay: Bactericidal activity against Pseudomonas aeruginosa ATCC 27853 after 72 hrs by serial subcultivation method; format: functional; settings: ATCC 27853, 72 h
[21] = system: Listeria monocytogenes; assay: Bactericidal activity against Listeria monocytogenes NCTC 7973 after 72 hrs by serial subcultivation method; format: functional; settings: NCTC 7973, 72 h
[22] = system: Bacillus cereus; assay: Bactericidal activity against Bacillus cereus clinical isolate after 72 hrs by serial subcultivation method; format: functional
[23] = system: Micrococcus flavus; assay: Bactericidal activity against Micrococcus flavus ATCC 10240 after 72 hrs by serial subcultivation method; format: functional; settings: ATCC 10240, 72 h
[24] = system: Staphylococcus aureus; assay: Bactericidal activity against Staphylococcus aureus ATCC 6538 after 72 hrs by serial subcultivation method; format: functional; settings: ATCC 6538, 72 h
[25] = system: Escherichia coli; assay: Antibacterial activity against Escherichia coli ATCC 35210 after 24 hr by microdilution test; format: functional; settings: ATCC 35210, 24 h
Method in brief: (§5)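 Broth microdilution in LB medium, about 1.0×10^4 cfu per well; compounds from 1 mg/ml stocks in 5% DMSO. Incubated 24 h. MIC is the lowest concentration with no visible growth under a binocular microscope. Run in duplicate, repeated three times.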

[26] = system: Listeria monocytogenes; assay: Antibacterial activity against Listeria monocytogenes NCTC 7973 after 24 hr by microdilution test; format: functional; settings: NCTC 7973, 24 h; method in brief: as §5
[27] = system: Pseudomonas aeruginosa; assay: Antibacterial activity against Pseudomonas aeruginosa ATCC 27853 after 24 hr by microdilution test; format: functional; settings: ATCC 27853, 24 h; method in brief: as §5
[28] = system: Micrococcus flavus; assay: Antibacterial activity against Micrococcus flavus ATCC 10240 after 24 hr by microdilution test; format: functional; settings: ATCC 10240, 24 h; method in brief: as §5
[29] = system: Bacillus cereus; assay: Antibacterial activity against Bacillus cereus clinical isolate after 24 hr by microdilution test; format: functional; method in brief: as §5
[30] = system: Staphylococcus aureus; assay: Antibacterial activity against Staphylococcus aureus ATCC 6538 after 24 hr by microdilution test; format: functional; settings: ATCC 6538, 24 h; method in brief: as §5

In the case of `Cc1ccc(/C=C2\S/C(=N/c3nccs3)NC2=O)cc1`, the Activity [1] is reported as “Non-toxic”, the inhibition in vivo at 10 µmol/kg [2] is reported as 47% and the inhibition [3] is reported as 99%. It also gave an IC50 [4] of 51 µM, an IC50 [5] of 92 µM and an inhibition [6] of 67%. For the same molecule, the MFC [7] was 66 µM (≈ 19.9 µg/mL), the MIC [8] was 49.4 µM (≈ 14.9 µg/mL) and the MFC [9] was 66 µM (≈ 19.9 µg/mL). It also gave an MFC [10] of 66 µM (≈ 19.9 µg/mL), an MFC [11] of 49.4 µM (≈ 14.9 µg/mL) and an MFC [12] of 66 µM (≈ 19.9 µg/mL). It also gave an MIC [13] of 49.4 µM (≈ 14.9 µg/mL), an MFC [14] of 66 µM (≈ 19.9 µg/mL) and an MIC [15] of 49.4 µM (≈ 14.9 µg/mL). For the same molecule, the MIC [16] was 33 µM (≈ 9.95 µg/mL), the MIC [17] was 33 µM (≈ 9.95 µg/mL) and the MIC [18] was 49.4 µM (≈ 14.9 µg/mL). The MBC [19] was 66 µM (≈ 19.9 µg/mL), the MBC [20] was 24.7 µM (≈ 7.44 µg/mL) and the MBC [21] was 82.4 µM (≈ 24.8 µg/mL). The MBC [22] was 33 µM (≈ 9.95 µg/mL), the MBC [23] was 98.9 µM (≈ 29.8 µg/mL) and the MBC [24] was 33 µM (≈ 9.95 µg/mL). For the same molecule, the MIC [25] was 33 µM (≈ 9.95 µg/mL), the MIC [26] was 66 µM (≈ 19.9 µg/mL) and the MIC [27] was 16.5 µM (≈ 4.97 µg/mL). For the same molecule, the MIC [28] was 66 µM (≈ 19.9 µg/mL), the MIC [29] was 16.5 µM (≈ 4.97 µg/mL) and the MIC [30] was 24.7 µM (≈ 7.44 µg/mL).
In the case of `O=C1N/C(=N\c2nccs2)S/C1=C\c1c(Cl)cccc1Cl`, the Activity [1] is reported as “Non-toxic”, the inhibition in vivo at 10 µmol/kg [2] is reported as 58.5% and the inhibition [3] is reported as 100%. The IC50 [4] was 78 µM, the IC50 [5] was 137 µM and the inhibition [6] was 43%. It also gave an MFC [7] of 70.2 µM (≈ 25 µg/mL), an MIC [8] of 56.2 µM (≈ 20 µg/mL) and an MFC [9] of 70.2 µM (≈ 25 µg/mL). For the same molecule, the MFC [10] was 70.2 µM (≈ 25 µg/mL), the MFC [11] was 28.1 µM (≈ 10 µg/mL) and the MFC [12] was 56.2 µM (≈ 20 µg/mL). For the same molecule, the MIC [13] was 56.2 µM (≈ 20 µg/mL), the MFC [14] was 70.2 µM (≈ 25 µg/mL) and the MIC [15] was 56.2 µM (≈ 20 µg/mL). It also gave an MIC [16] of 21.1 µM (≈ 7.52 µg/mL), an MIC [17] of 28.1 µM (≈ 10 µg/mL) and an MIC [18] of 28.1 µM (≈ 10 µg/mL). It also gave an MBC [19] of 56.2 µM (≈ 20 µg/mL), an MBC [20] of 28.1 µM (≈ 10 µg/mL) and an MBC [21] of 84.2 µM (≈ 30 µg/mL). It also gave an MBC [22] of 28.1 µM (≈ 10 µg/mL), an MBC [23] of 84.2 µM (≈ 30 µg/mL) and an MBC [24] of 56.2 µM (≈ 20 µg/mL). It also gave an MIC [25] of 28.1 µM (≈ 10 µg/mL), an MIC [26] of 56.2 µM (≈ 20 µg/mL) and an MIC [27] of 21.1 µM (≈ 7.52 µg/mL). It also gave an MIC [28] of 56.2 µM (≈ 20 µg/mL), an MIC [29] of 21.1 µM (≈ 7.52 µg/mL) and an MIC [30] of 28.1 µM (≈ 10 µg/mL).
With `O=C1N/C(=N\c2nccs2)S/C1=C\c1cccc(O)c1` the Activity [1] was “Non-toxic”, the inhibition in vivo at 10 µmol/kg [2] was 33.7% and the inhibition [3] was 98%. It also gave an IC50 [4] of 16 µM, an IC50 [5] greater than 150 µM and an inhibition [6] of 35%.
